M4 PAM: positive allosteric modulators of human muscarinic M4 receptor. activation, % at 3 µM. AID 624126. 0.4% of 360,000 active. CHO-K1 hM4/Gqi5, Fluo-8 calcium fluorescence, ACh EC20; 0% = ACh EC20, 100% = maximal ACh;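 active = activation above its plate's cutoff, the mean activation of sample wells plus 3 SD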
M4 ag: agonists of human muscarinic M4 receptor (CHRM4); CHO-K1 hM4/Gqi5, Fluo-8 calcium fluorescence; vehicle 0%, full acetylcholine response 100%; activation, % at 3 µM; 0.14% of 360,000 active; P08173;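 active = activation above the run mean over all test wells plus 3 SD, cut at about 32% in these data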;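 note: peak over basal fluorescence ratio per well then scaled between controls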
M5 antag: antagonists of human muscarinic M5 receptor (CHRM5); CHO-hM5 cells, Fluo-8 calcium fluorescence, ACh EC80; inhibition, % at 3 µM; 0.59% of 360,000 active; P08912;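 active = inhibition above a per-plate cutoff, the mean of that plate's test compounds plus 3 SD, cut at about 27% in these data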
Target sequence (P08912 whole entry, looked up): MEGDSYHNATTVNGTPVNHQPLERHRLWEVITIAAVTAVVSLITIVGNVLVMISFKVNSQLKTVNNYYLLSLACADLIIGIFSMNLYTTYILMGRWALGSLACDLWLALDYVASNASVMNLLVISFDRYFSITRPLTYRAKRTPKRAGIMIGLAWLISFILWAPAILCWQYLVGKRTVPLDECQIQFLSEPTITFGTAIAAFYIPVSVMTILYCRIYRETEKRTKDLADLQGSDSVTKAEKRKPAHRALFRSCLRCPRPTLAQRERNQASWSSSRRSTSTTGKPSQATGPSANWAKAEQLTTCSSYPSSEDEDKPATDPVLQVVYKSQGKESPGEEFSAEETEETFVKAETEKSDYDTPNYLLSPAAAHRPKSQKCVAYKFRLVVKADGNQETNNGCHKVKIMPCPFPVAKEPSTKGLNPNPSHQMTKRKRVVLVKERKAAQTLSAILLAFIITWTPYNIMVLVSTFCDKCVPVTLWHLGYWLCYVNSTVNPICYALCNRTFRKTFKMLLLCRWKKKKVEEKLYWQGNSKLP
M4 antag: blocks acetylcholine activation of human M4 receptor; P08173; CHO-hM4 cells, ACh EC80, Fluo-8 calcium fluorescence; inhibition, % at 3 µM; 0.73% of 360,000 active; AID 624125;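 active = inhibition above its plate's cutoff, the mean inhibition of sample wells plus 3 SD, cut at about 27% in these data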
CHRM5 PAM: potentiates acetylcholine response at human M5 receptor; P08912; CHO-K1 hM5, Fluo-8 calcium, ACh EC20 PAM; 0% = ACh EC20, 100% = ACh EC100; activation, % at 3 µM; 0.3% of 360,000 active;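 active = activation above the run cutoff, the mean activation of all test compounds plus 3 SD, cut at about 18% in these data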
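Replicates: One well per compound, no replicates | System: Human M5 receptor in CHO-K1 cells | Benchmarks: Low control EC20 acetylcholine (0%), high control EC100 acetylcholine (100%) | Probe or stimulus: Acetylcholine, EC20 level | Times: Fluo-8 loading 80 min at 37 °C plus 30 min room temperature | Signal: Intracellular calcium via Fluo-8 fluorescence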
M5 ag: agonists of human muscarinic M5 receptor (CHRM5) | activation, % at 3 µM | P08912 | 0.19% of 360,000 active | CHO-K1 hM5 cells, Fluo-8 calcium fluorescence; 0% DMSO wells, 100% maximal acetylcholine response;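 active = activation above the run's mean over test compounds plus 3 SD, cut at about 23% in these data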;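 note: signal is peak over basal fluorescence ratio across the kinetic read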
A number is an active result; i = inactive. Compounds with a hit are over-represented: about 1.8% of the library has one in this group of screens.

SMILES	M4 PAM	M4 ag	M5 antag	M4 antag	CHRM5 PAM	M5 ag
O=C1[C@@H]2Cc3c([nH]c4ccccc34)CN2C(=O)CN1CCCO	i	i	i	i	i	i
Clc1ccc2c(c1)C(N1CCNCC1)Cc1ccccc1S2 (stereo not given)	i	i	97	82	i	i
COC(=O)c1cc(=O)c2c(ccc3oc(=O)ccc32)[nH]1	i	i	i	i	i	i
COCCCC1CCN(C(=O)C2CCC(=O)N(Cc3ccccc3F)C2)CC1 (stereo not given)	i	i	i	i	i	i
Cc1ccc(S(=O)(=O)N2C[C@H]3C(=O)C[C@@H](c4ccccc4)N(S(=O)(=O)c4ccc(Br)cc4)[C@H]3C[C@H]2c2ccccc2)cc1	i	i	i	i	i	i
COc1cc(/C=C/C(=O)OCC(=O)Nc2ccc([N+](=O)[O-])cc2)ccc1O	i	39	i	i	i	38
CCOC(=O)c1ccccc1-n1c(C)cc(C2N=C(N)Nc3nc4ccccc4n32)c1C (stereo not given)	i	i	i	60	i	i
CCCCCCNC(=O)O[C@H]1Cn2c(=O)ccc(=O)n2[C@@H]2CN(S(=O)(=O)c3ccc(C)cc3)C[C@]12O	i	i	i	i	i	i
CCN(CC)CC(O)CN1c2ccccc2Sc2ccccc21 (stereo not given)	i	i	39	i	i	i
Cc1ccc(S(=O)(=O)n2ccc3c2CCCC3=O)cc1	i	i	37	27	i	i
Cc1nc2nc(SCC(=O)NCCCN3CCCCCC3)nn2c(C)c1Cc1ccccc1	i	i	i	38	i	i
CCOC(=O)c1ccc(N2C(=O)c3cccc4c(C(=O)O)ccc(c34)C2=O)cc1	i	i	i	i	i	i
C=C1C(=O)N(C)CCC1C(CC)C(=O)OC (stereo not given)	i	i	i	i	i	i
Cc1cc(/C=C2\SC(=S)N(Cc3ccco3)C2=O)c(C)n1-c1ccccc1	i	i	i	i	22	i
NS(=O)(=O)c1ccc(N=Nc2c(O)ccc3ccccc23)cc1	i	i	i	i	i	i
CC(C)(CO)NS(=O)(=O)c1ccc2c(c1)C(=NO)c1cc(S(=O)(=O)NC(C)(C)CO)ccc1-2	21	i	i	i	i	i
Oc1ccc(-c2cc(-c3ccc(O)cc3)nc(-c3ccccc3)n2)cc1	34	i	i	i	i	i
O=C(c1ccncc1)N(Cc1ccccc1)Cc1nc2ccccc2c(=O)[nH]1	i	i	i	i	29	i
COc1ccc(CN2C(=NC(=O)c3ccccc3)SC3CS(=O)(=O)CC32)cc1 (stereo not given)	i	i	i	i	i	i
Cc1cc(Cl)c(S(=O)(=O)N2CCSCC2)cc1OCC(N)=O	19	i	i	i	i	i
Cc1oc(S(=O)(=O)N2CCCCC2)cc1NC(=O)Nc1ccccc1	i	i	i	i	i	i
CN1CCC(Oc2ccc(Sc3ccccc3)cc2)CC1	i	i	i	34.0	i	i
COc1ccc(/C=N\NC(=O)c2ccc([N+](=O)[O-])cc2)cc1COc1c(F)c(F)cc(F)c1F	i	i	27	i	i	i
CCn1cc(C(=O)N[C@H](C(=O)O)C(C)C)c(=O)c2cc3c(cc21)OCO3	i	i	i	i	i	i
O=C(NC(=S)Nc1ccc(O)cc1)C1CCCC1	i	i	i	i	i	i
SMILES	M4 PAM	M4 ag	M5 antag	M4 antag	CHRM5 PAM	M5 ag
CCOC(=O)C1CCCN(C(=O)c2cccc(C(F)(F)F)c2)CC1 (stereo not given)	i	i	i	i	i	i
C/C(=N\NC(=O)c1nn(C)c(C)c1Br)c1cccc(NC(=O)c2ccoc2C)c1	i	i	i	i	22	i
COc1ccccc1NC(=O)Cn1nnc(-c2ccccc2NS(=O)(=O)c2ccccc2)n1	i	i	34.0	i	i	i
CCOc1cc(C(=O)NCC(C)CN(C)C)cc(OCC)c1OCC (stereo not given)	i	i	i	i	i	i
CCOC(=O)c1ccc(N2CN(CCc3ccccc3)CNC2=S)cc1	i	i	i	i	i	i
CCN(CC(=O)Nc1ccc(NC(C)=O)cc1)C(=O)c1cccc(S(=O)(=O)N2c3ccccc3CC2C)c1 (stereo not given)	i	i	i	i	i	i
Cc1cc(C)c(NC(=S)N(C)C)c(C)c1	i	i	i	i	i	i
O=C(c1cccnc1)N1CCN(c2ccc(Cl)cc2)CC1	30	i	i	i	i	i
CCOC(=O)C1=CC[C@@H](c2ccccc2)N(S(=O)(=O)c2ccc(C)cc2)[C@H]1C#N	i	i	i	32	i	i
CCn1c(NC(=O)C(C)C)c(-c2cccs2)c(=O)c2ccccc21	i	i	i	i	i	i
O=C(Nc1ccc(Cl)c(Cl)c1)Nc1ccccc1O	i	i	42	i	i	i
CCCCCN1C=CC=C/C1=C\C=C(C#N)C#N	i	i	i	i	i	i
OC(c1ccc(F)cc1)c1nc(-c2cc3ccccc3o2)cs1 (stereo not given)	i	61	i	i	i	i
O=c1c2ccccc2sc2ccc(NCCCN3CCOCC3)cc12	i	33	i	i	i	i
O=C(Nc1cc(S(=O)(=O)N2CCOCC2)ccc1O)c1ccc(NS(=O)(=O)c2ccc(Cl)s2)cc1	i	i	i	i	i	i
Cc1cccc(NC(=O)C(=O)C2C(=O)Nc3ccccc32)c1 (stereo not given)	i	i	i	i	19	i
COc1ccc(NC(=O)c2[nH]ncc2[N+](=O)[O-])cc1	i	i	i	i	18	i
O=S(=O)(Nc1cccc2ncccc12)c1cccs1	i	i	i	36.8	i	i
CCOC(=O)C1=CCN(S(=O)(=O)c2ccccc2Br)C1c1cccc(C)c1 (stereo not given)	i	i	i	i	i	i
O=C(Nc1cnccn1)c1ccc(F)cc1Cl	i	i	i	i	i	i
Cc1ccc(-c2nc3cccnc3o2)cc1NC(=O)COc1ccc(C(C)(C)C)cc1	i	i	27	i	i	i
CC(=O)OCc1c(C(F)(F)F)nn(C)c1SCc1ccc(Cl)cc1	i	i	i	56	i	i
COc1ccc(NC(=O)C2CCC(C)(C(=O)O)C2(C)C)cc1 (stereo not given)	i	i	i	27.6	i	i
C=CC[n+]1ccc(/C=C2\C=Cc3cc(C)ccc3N2CC)c2ccccc21	i	i	35	i	i	i
COc1ccc(NC(=O)c2sc3nc(C)cc(C)c3c2N)cc1	i	i	i	i	i	i
O=C(O)c1cccc2c1/C(=N/O)c1ccccc1-2	i	i	i	i	20	i

Assay outcomes as filed in PubChem.
